Test results published in ChEMBL document CHEMBL3813596, “Conformational Constraint of the Glycerol Moiety of Lysophosphatidylserine Affords Compounds with Receptor Subtype Selectivity” (J Med Chem, 2016).
pEC50: −log10 of the molar value. Active and inactive are the calls of the source. No cut-off for these calls is given here.

Experiments:
[1] = biological target: Probable G-protein coupled receptor 34 (Mus musculus) (UniProt Q9R1K6); assay: (§1) Agonist activity at mouse GPR34 expressed in HEK293A cells cotransfected with chimeric Galphaq/il after 1.5 hrs by alkaline phosphatase tagged-TGFalpha shedding assay; assay type: cell-based; settings: HEK293-A
Chain of Probable G-protein coupled receptor 34 (Mus musculus) (Q9R1K6 whole entry): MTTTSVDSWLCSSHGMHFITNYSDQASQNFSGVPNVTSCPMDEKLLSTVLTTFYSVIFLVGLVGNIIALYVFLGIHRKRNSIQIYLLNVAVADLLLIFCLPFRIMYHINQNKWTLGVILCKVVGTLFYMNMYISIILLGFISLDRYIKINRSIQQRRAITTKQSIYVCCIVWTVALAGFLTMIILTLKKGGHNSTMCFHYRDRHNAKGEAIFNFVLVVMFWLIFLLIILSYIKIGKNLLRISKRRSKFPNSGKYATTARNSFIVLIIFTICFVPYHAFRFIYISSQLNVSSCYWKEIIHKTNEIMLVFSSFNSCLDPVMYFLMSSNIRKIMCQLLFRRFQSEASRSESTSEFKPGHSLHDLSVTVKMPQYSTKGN

[2] = biological target: Probable G-protein coupled receptor 34 (Mus musculus, UniProt Q9R1K6); assay: as §1; assay type: cell-based, HEK293-A; settings: read-out: EC50
Chain of Probable G-protein coupled receptor 34 (Q9R1K6 whole entry): as above

[3] = biological target: Putative P2Y purinoceptor 10 (Mus musculus) (UniProt Q8BFU7); assay: (§2) Agonist activity at mouse P2Y10 receptor expressed in HEK293A cells after 1.5 hrs by alkaline phosphatase tagged-TGFalpha shedding assay; assay type: cell-based; settings: HEK293-A
Chain of Putative P2Y purinoceptor 10 (Mus musculus) (Q8BFU7 whole entry): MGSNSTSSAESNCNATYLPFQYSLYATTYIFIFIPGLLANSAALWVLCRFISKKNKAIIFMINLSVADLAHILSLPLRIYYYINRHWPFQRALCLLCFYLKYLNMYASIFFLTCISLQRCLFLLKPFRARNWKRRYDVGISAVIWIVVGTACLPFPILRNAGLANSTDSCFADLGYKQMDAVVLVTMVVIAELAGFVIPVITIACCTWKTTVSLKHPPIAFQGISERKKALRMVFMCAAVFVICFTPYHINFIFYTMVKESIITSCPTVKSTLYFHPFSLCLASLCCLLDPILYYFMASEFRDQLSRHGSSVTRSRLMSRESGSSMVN
Procedure, shortened: (§3)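 Transient transfection of HEK293 cells with AP-TGFα plus the mouse receptor. For GPR34, HEK293A cells also got a chimeric Gαq/i1 subunit; P2Y10 was run in HEK293A and GPR174 in HEK293FT. Cells were seeded 24 h post-transfection in 5 mM HEPES (pH 7.4) HBSS onto serial 3.2-fold compound dilutions (top final 32 μM or lower, limited by mock-cell signal). Ki16425 was present, and incubation ran 1.5 h.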

[4] = biological target: Putative P2Y purinoceptor 10 (Mus musculus, UniProt Q8BFU7); assay: as §2; assay type: cell-based, HEK293-A; settings: for pEC50: read-out: EC50; procedure, shortened: as §3
Chain of Putative P2Y purinoceptor 10 (Q8BFU7 whole entry): as above

[5] = biological target: Probable G-protein coupled receptor 34 (Mus musculus) (UniProt Q9R1K6); assay: Intrinsic activity at mouse GPR34 expressed in HEK293A cells cotransfected with chimeric Galphaq/il after 1.5 hrs by alkaline phosphatase tagged-TGFalpha shedding assay relative to O-(Hydroxy(((2R,3R)-2-(((3-(2-((3-phenoxybenzyl)oxy)phenyl)-propanoyl)oxy)methyl)tetrahydro-2H-pyran-3-yl)oxy)phosphoryl)-L-serine; assay type: cell-based; settings: HEK293-A
Procedure, shortened: (§4)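 It is a dimensionless estimate of agonist activity. The GPR34 assay used HEK293A cells with chimeric Gαq/i1 and a 1.5 h incubation; the P2Y10 assay used HEK293A cells.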

[6] = biological target: Putative P2Y purinoceptor 10 (Mus musculus) (UniProt Q8BFU7); assay: Intrinsic activity at mouse P2Y10 receptor expressed in HEK293A cells after 1.5 hrs by alkaline phosphatase tagged-TGFalpha shedding assay relative to diF-C3-ph-o-O-C11; assay type: cell-based; settings: HEK293-A; procedure, shortened: as §4
[7] = biological target: Probable G-protein coupled receptor 34 (Mus musculus) (UniProt Q9R1K6); assay: Agonist activity at mouse GPR34 expressed in HEK293A cells cotransfected with chimeric Galphaq/il assessed as increase in intracellular calcium levels at 1 uM measured after 35 secs by calcium 5 dye based fluorescence microplate reader method in presence of probenecid; assay type: functional, cell-based; settings: HEK293-A
Procedure, shortened: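 HEK293A cells were transfected with mouse GPR34 and Gαq/i1 plasmids, with empty vector plus Gαq/i1 as mock. After 24 h they were seeded in serum-free DMEM at 5 × 10^5 cells/mL for another 24 h. Cells were loaded with Calcium 5 dye for 1 h with 2.5 mM probenecid and given compound at 1 μM or 100 nM near 35 s. Fluorescence was recorded by plate reader, with SD of triplicates.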

[8] = biological target: Probable G-protein coupled receptor 174 (Mus musculus) (UniProt Q3U507); assay: Agonist activity at mouse GPR174 expressed in HEK293FT cells after 1.5 hrs by alkaline phosphatase tagged-TGFalpha shedding assay; assay type: cell-based; procedure, shortened: as §3
Chain of Probable G-protein coupled receptor 174 (Mus musculus) (Q3U507 whole entry): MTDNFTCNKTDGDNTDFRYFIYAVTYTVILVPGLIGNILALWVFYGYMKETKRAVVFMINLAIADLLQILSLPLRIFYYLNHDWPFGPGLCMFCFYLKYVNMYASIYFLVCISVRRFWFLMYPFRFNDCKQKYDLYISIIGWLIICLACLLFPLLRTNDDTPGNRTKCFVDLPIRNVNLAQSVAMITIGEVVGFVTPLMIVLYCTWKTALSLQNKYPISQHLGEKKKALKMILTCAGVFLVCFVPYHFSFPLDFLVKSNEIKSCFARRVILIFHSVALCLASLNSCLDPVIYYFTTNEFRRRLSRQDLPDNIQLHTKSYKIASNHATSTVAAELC

[9] = biological target: Putative P2Y purinoceptor 10 (Mus musculus) (UniProt Q8BFU7); assay: Agonist activity at mouse P2Y10 receptor expressed in rat McA-RH7777 cells assessed as induction of actin stress fiber formation at 100 nM after 30 mins by Alexa fluor 594-labelled phalloidin/DAPI staining based fluorescence microscopy; assay type: cell-based
Procedure, shortened: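 McA-RH7777 rat hepatoma cells stably expressing mouse P2Y10, or mock-infected, seeded on collagen I at 2.5 × 10^4 cells/well, grown 24 h in 10% FBS DMEM. Serum-starved 1 h in 0.01% BSA DMEM, stimulated 30 min. Fixed in 4% paraformaldehyde, Triton X-100 permeabilised, stained 1 h with Alexa 594-phalloidin (1.5 μg/mL) and DAPI (1 μg/mL). Scored by fluorescence imaging.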

[10] = test system: HEK293-A; assay: Selectivity ratio of EC50 for mouse P2Y10 receptor expressed in HEK293A cells to EC50 for mouse GPR34 expressed in HEK293A cells; assay type: cell-based

| SMILES | Emax [1] | pEC50 [2] | Emax [3] | pEC50 [4] | Intrinsic activity [5] | Intrinsic activity [6] | Activity [7] | Activity [8] | Activity [9] | EC50 ([4]; hek293-a) | Ratio EC50 [10] |
| --- | --- | --- | --- | --- | --- | --- | --- | --- | --- | --- | --- |
| Cc1ccc(Oc2cccc(COc3ccccc3CCC(=O)OC[C@H]3OCCC[C@H]3OP(=O)(O)OC[C@H](N)C(=O)O)c2)cc1 | 15.2% | 7.44 | inactive | < 6.00 | 3.6 | inactive | Active |  |  |  |  |
| N[C@@H](COP(=O)(O)O[C@@H]1CCCO[C@@H]1COC(=O)CCc1ccccc1OCc1cccc(Oc2ccc(Cl)cc2)c1)C(=O)O | 16.6% | 7.43 | inactive | < 6.00 | 3.8 | inactive | Active |  |  |  |  |
| N[C@@H](COP(=O)(O)OC[C@H]1OCCC[C@H]1OC(=O)CCc1ccccc1OCc1cccc(Oc2ccccc2)c1)C(=O)O | 17.7% | 6.72 | inactive | < 6.00 | 0.85 | inactive | Active | inactive | inactive |  | 100 |

The remaining molecules from weak to strong by pEC50 [2], led by results:

| Emax [1] | pEC50 [2] | Emax [3] | pEC50 [4] | Intrinsic activity [5] | Intrinsic activity [6] | Activity [7] | Activity [8] | Activity [9] | EC50 ([4]; hek293-a) | SMILES | Ratio EC50 [10] |
| --- | --- | --- | --- | --- | --- | --- | --- | --- | --- | --- | --- |
| 14.8% | 6.85 | inactive | < 6.00 |  | inactive | Active | inactive | inactive |  | N[C@@H](COP(=O)(O)O[C@@H]1CCCO[C@@H]1COC(=O)CCc1ccccc1OCc1cccc(Oc2ccccc2)c1)C(=O)O | 100 |
| 15.1% | 6.92 | inactive | < 6.00 | 1.2 | inactive | Active |  |  |  | N[C@@H](COP(=O)(O)OC[C@H]1OCCC[C@H]1OC(=O)CCc1ccccc1OCc1cccc(Oc2ccc(Cl)cc2)c1)C(=O)O |  |
| 16% | 7.11 |  |  | 1.9 |  | Active |  |  | Not Active | Cc1ccc(Oc2cccc(COc3ccccc3CCC(=O)O[C@@H]3CCCO[C@@H]3COP(=O)(O)OC[C@H](N)C(=O)O)c2)cc1 |  |
